In ChEMBL document CHEMBL1127047, “10,5-(Iminomethano)-10,11-dihydro-5H-dibenzo[a,d]cycloheptene and derivatives. Potent PCP receptor ligands” (J Med Chem, 1993):
Where “and” joins values, the source holds several entries; their conditions need not be identical. Equal entries are not always repeated.

Experiments:
[1] = target: Glutamate NMDA receptor; assay: Inhibition of [3H]MK-801 binding to the PCP receptor site in guinea pig brain homogenate; type: tissue-based
[2] = In vitro neuroprotection against glutamate-induced toxicity at 5 uM using rat hippocampal cell cultures at 30 uM of glutamate; type: functional, Hippocampus
Procedure, shortened: (§1)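 Dissociated hippocampal cultures from 1–3 day postnatal Sprague–Dawley rats, papain-dissociated and treated with 5 μM cytosine arabinoside. Blind, coded test. In HEPES-buffered salt solution (pH 7.4, 32–34 °C), cultures got a 5 min preincubation with 1 μM glycine plus compound, then 5 min with glycine, compound and glutamate. Next day, 0.4% Trypan Blue; surviving cells in the grid were counted by phase contrast and expressed as % of highest count.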

[3] = In vitro neuroprotection against glutamate-induced toxicity at 5 uM using rat hippocampal cell cultures at 100 uM of glutamate; type: functional, Hippocampus; procedure, shortened: as §1
[4] = In vitro neuroprotection against glutamate-induced toxicity at 5 uM using rat hippocampal cell cultures at 1000 uM of glutamate; type: functional, Hippocampus; procedure, shortened: as §1
[5] = In vitro neuroprotection against glutamate-induced toxicity at 5 uM using rat hippocampal cell cultures at 3 uM of glutamate; type: functional, Hippocampus; procedure, shortened: as §1
[6] = In vitro neuroprotection against glutamate-induced toxicity at 5 uM using rat hippocampal cell cultures at 10 uM of glutamate; type: functional, Hippocampus; procedure, shortened: as §1
[7] = In vitro neuroprotection against glutamate-induced toxicity at 5 uM using rat hippocampal cell cultures at 0 uM of glutamate; type: functional, Hippocampus; procedure, shortened: as §1
[8] = In vitro neuroprotection against glutamate-induced toxicity at 5 uM using rat hippocampal cell cultures at 300 uM of glutamate; type: functional, Hippocampus; procedure, shortened: as §1
[9] = In vitro neuroprotection against glutamate-induced toxicity at 10 uM using rat hippocampal cell cultures at 300 uM of glutamate; type: functional, Hippocampus; procedure, shortened: as §1
[10] = In vitro neuroprotection against glutamate-induced toxicity at 10 uM using rat hippocampal cell cultures at 0 uM of glutamate; type: functional, Hippocampus; procedure, shortened: as §1
[11] = In vitro neuroprotection against glutamate-induced toxicity at 10 uM using rat hippocampal cell cultures at 1000 uM of glutamate; type: functional, Hippocampus; procedure, shortened: as §1
[12] = In vitro neuroprotection against glutamate-induced toxicity at 10 uM using rat hippocampal cell cultures at 3 uM of glutamate; type: functional, Hippocampus; procedure, shortened: as §1
[13] = In vitro neuroprotection against glutamate-induced toxicity at 10 uM using rat hippocampal cell cultures at 30 uM of glutamate; type: functional, Hippocampus; procedure, shortened: as §1
[14] = In vitro neuroprotection against glutamate-induced toxicity at 10 uM using rat hippocampal cell cultures at 10 uM of glutamate; type: functional, Hippocampus; procedure, shortened: as §1
[15] = In vitro neuroprotection against glutamate-induced toxicity at 10 uM using rat hippocampal cell cultures at 100 uM of glutamate; type: functional, Hippocampus; procedure, shortened: as §1

Question: For `COc1ccc2c(c1)C1CNC2Cc2ccc(Cl)cc21` (stereo not given), which IC50 [1] is on record?
Answer: The IC50 was 113 nM.

Question: Which IC50 [1] does the source give for `CN(C)CCCN1CC2c3ccccc3CC1c1ccccc12` (stereo not given) here?
Answer: The IC50 was 12000 nM.

Question: With `Clc1ccc2c(c1)C1CNC(C2)c2ccccc21` (stereo in doubt; (-)-13c) as the compound, how does the IC50 [1] read?
Answer: The IC50 was 931 nM.

Question: For `C[C@]12N[C@H](Cc3ccccc31)c1ccccc12` [DIZOCILPINE], which Neuroprotection [2] is on record?
Answer: Its Neuroprotection is 95.5%.

Question: What about the Neuroprotection [3] of the same compound?
Answer: The Neuroprotection was 93.9%.

Question: What about the Neuroprotection [4] of the same compound?
Answer: Its Neuroprotection is 88.4%.

Question: What about the Neuroprotection [5] of the same compound?
Answer: The Neuroprotection was 98.3%.

Question: What about the Neuroprotection [6] of the same compound?
Answer: Its Neuroprotection is 94.7%.

Question: And the Neuroprotection [7]?
Answer: The Neuroprotection was 97.5%.

Question: What about the Neuroprotection [8] of the same compound?
Answer: Its Neuroprotection is 90.3%.

Question: What does the source list for `c1ccc2c(c1)CC1NCC2c2ccccc21` (racemic)?
Answer: Neuroprotection [2]: 71.5%; Neuroprotection [3]: 61.3%; Neuroprotection [4]: 25.5%; Neuroprotection [5]: 85.3%; Neuroprotection [6]: 76.6%; Neuroprotection [7]: 99.1%; Neuroprotection [8]: 39.9%

Question: For `COc1ccc2c(c1)C1CNC(C2)c2ccccc21` (stereo not given), which IC50 [1] is on record?
Answer: Its IC50 is 168 nM.

Question: Which IC50 [1] does the source give for `CC(C)N1CC2c3ccccc3CC1c1ccccc12` (stereo not given) here?
Answer: Its IC50 is 1880 nM.

Question: With `Ic1ccc2c(c1)C1CNC(C2)c2ccccc21` (stereo not given) as the compound, how does the IC50 [1] read?
Answer: Its IC50 is 160 nM.

Question: With `Clc1ccc2c(c1)C1CNC(C2)c2ccccc21` (stereo in doubt; (+)-13c) as the compound, how does the IC50 [1] read?
Answer: The IC50 was 32.1 nM.

Question: For `CN1CC2c3cc(Br)ccc3CC1c1ccccc12` (stereo not given), which IC50 [1] is on record?
Answer: Its IC50 is 1040 nM.

Question: For `[N-]=[N+]=Nc1ccc2c(c1)C1CNC(C2)c2ccccc21` (stereo not given), which IC50 [1] is on record?
Answer: Its IC50 is 500 nM.

Question: Which IC50 [1] does the source give for `c1ccc2c(c1)CC1NCC2c2ccccc21` (stereo in doubt; 3) here?
Answer: The IC50 was 59.4 nM.

Question: Which IC50 [1] does the source give for `Cc1ccc2c(c1)C1CNC(C2)c2ccccc21` (stereo not given) here?
Answer: The IC50 was 108 nM.

Question: For `Clc1ccc2c(c1)C1CNC2Cc2ccccc21` (stereo not given), which IC50 [1] is on record?
Answer: Its IC50 is 690 nM.

Question: Which IC50 [1] does the source give for `CC12CNC(Cc3ccccc31)c1ccccc12` (stereo not given) here?
Answer: The IC50 was 119 nM.

Question: With `c1ccc(CN2CC3c4ccccc4CC2c2ccccc23)nc1` (stereo not given) as the compound, how does the IC50 [1] read?
Answer: Its IC50 is greater than 10000 nM.

Question: For `Fc1ccc2c(c1)C1CNC(C2)c2ccccc21` (stereo in doubt; 13e), which IC50 [1] is on record?
Answer: Its IC50 is 29.4 nM.

Question: Which IC50 [1] does the source give for `O=[N+]([O-])c1ccc2c(c1)C1CNC(C2)c2ccccc21` (stereo not given) here?
Answer: The IC50 was 4300 nM.

Question: With `Fc1ccc2c(c1)C1CNC(C2)c2ccc(F)cc21` (stereo not given) as the compound, how does the IC50 [1] read?
Answer: The IC50 was 51.2 nM.

Question: Which IC50 [1] does the source give for `Nc1ccc2c(c1)C1CNC(C2)c2ccccc21` (stereo not given) here?
Answer: The IC50 was 486 nM.

Question: Which IC50 [1] does the source give for `c1ccc(-c2ccc3c(c2)C2CNC(C3)c3ccccc32)cc1` (stereo not given) here?
Answer: Its IC50 is 421 nM.

Question: For `Clc1ccc2c(c1)C1CNC(C2)c2ccccc21` (stereo in doubt; 13c), which IC50 [1] is on record?
Answer: The IC50 was 71.3 nM.

Question: Which results are given for `c1ccc2c(c1)CC1NCC2c2ccccc21` (single isomer, unassigned; (+))?
Answer: Neuroprotection [2]: 73.3%; IC50 [1]: 37.6 nM and 4.2 nM; Neuroprotection [3]: 73.9%; Neuroprotection [4]: 40.5%; Neuroprotection [5]: 68.8%; Neuroprotection [6]: 76.3%; Neuroprotection [7]: 93.6%; Neuroprotection [8]: 57.2%

Question: With `Fc1ccc2c(c1)C1CNC(C2)c2ccccc21` (single isomer, unassigned; (-)) as the compound, how does the IC50 [1] read?
Answer: The IC50 was 531 nM.

Question: With `CC(=O)N1CC2c3ccccc3CC1c1ccccc12` (stereo not given) as the compound, how does the IC50 [1] read?
Answer: Its IC50 is greater than 10000 nM.

Question: For `COc1ccc2c(c1)C1CNC2Cc2ccccc21` (stereo not given), which IC50 [1] is on record?
Answer: The IC50 was 332 nM.

Question: For `Fc1ccc2c(c1)C1CNC(C2)c2ccccc21` (single isomer, unassigned; (+)), which IC50 [1] is on record?
Answer: The IC50 was 15.5 nM.

Question: Which IC50 [1] does the source give for `Brc1ccc2c(c1)C1CNC(C2)c2ccccc21` (stereo not given) here?
Answer: The IC50 was 51.7 nM.

Question: Which IC50 [1] does the source give for `CC(=O)N1CC2c3cc([N+](=O)[O-])ccc3CC1c1ccccc12` (stereo not given) here?
Answer: Its IC50 is greater than 10000 nM.

Question: With `COc1ccc2c(c1)C1CN(C)C2Cc2ccc(Br)cc21` (stereo not given) as the compound, how does the IC50 [1] read?
Answer: Its IC50 is 643 nM.

Question: With `COc1ccc2c(c1)C1CNC2Cc2ccc(Br)cc21` (stereo not given) as the compound, how does the IC50 [1] read?
Answer: The IC50 was 114 nM.

Question: For `CN1CC2c3ccccc3CC1c1ccccc12` (single isomer, unassigned; (+)), which Neuroprotection [9] is on record?
Answer: Its Neuroprotection is 56.6%.

Question: What about the Neuroprotection [2] of the same compound?
Answer: The Neuroprotection was 62.7%.

Question: What about the Neuroprotection [10] of the same compound?
Answer: Its Neuroprotection is 97.8%.

Question: And the IC50 [1]?
Answer: The IC50 was 826 nM.

Question: And the Neuroprotection [3]?
Answer: Its Neuroprotection is 59.9%.

Question: And the Neuroprotection [11]?
Answer: Its Neuroprotection is 53.3%.

Question: What about the Neuroprotection [12] of the same compound?
Answer: Its Neuroprotection is 93.6%.

Question: And the Neuroprotection [13]?
Answer: The Neuroprotection was 92.1%.

Question: And the Neuroprotection [14]?
Answer: The Neuroprotection was 90%.

Question: And the Neuroprotection [4]?
Answer: The Neuroprotection was 23.3%.

Question: What about the Neuroprotection [5] of the same compound?
Answer: Its Neuroprotection is 74.7%.

Question: What about the Neuroprotection [6] of the same compound?
Answer: The Neuroprotection was 65%.

Question: What about the Neuroprotection [7] of the same compound?
Answer: Its Neuroprotection is 91%.

Question: And the Neuroprotection [15]?
Answer: Its Neuroprotection is 84%.

Question: What about the Neuroprotection [8] of the same compound?
Answer: Its Neuroprotection is 58.7%.
